Reference: ChEMBL document CHEMBL1144988, “Stereoselective preparation of N-[(R,R)-(E)-1-(3,4-dichlorobenzyl)-3- (2-oxoazepan-3-yl)carbamoyl]allyl-N-methyl-3,5-bis(trifluoromethyl)benzamide, a potent and orally active dual neurokinin NK(1)/NK(2) receptor antagonist” (J Med Chem, 2003)
“And” between values parts separate entries of the source, which are not always exact repeats. Equal values may be shown once.

Columns and labels:
[1] = biological target: Substance-P receptor (Homo sapiens, UniProt P25103); experiment: In vitro binding affinity towards Human Tachykinin receptor 1
Procedure, shortened: (§1)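 Membranes from CHO cells expressing cloned human NK1 receptor, incubated with 3H-[Sar9,Met(O2)11]SP (0.5 nM final) in 20 mM HEPES, 1 mM MnCl2, pH 7.4, for 60 min at 28 °C. Nonspecific binding was defined with Sar9SP. Bound radioactivity was collected by filtration, washed with ice-cold 50 mM Tris pH 7.4, then counted by scintillation.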

[2] = biological target: T1, Substance-K receptor (Homo sapiens, UniProt P21452); experiment: In vitro binding affinity towards Human Tachykinin receptor 2
T1 sequence (P21452 whole entry): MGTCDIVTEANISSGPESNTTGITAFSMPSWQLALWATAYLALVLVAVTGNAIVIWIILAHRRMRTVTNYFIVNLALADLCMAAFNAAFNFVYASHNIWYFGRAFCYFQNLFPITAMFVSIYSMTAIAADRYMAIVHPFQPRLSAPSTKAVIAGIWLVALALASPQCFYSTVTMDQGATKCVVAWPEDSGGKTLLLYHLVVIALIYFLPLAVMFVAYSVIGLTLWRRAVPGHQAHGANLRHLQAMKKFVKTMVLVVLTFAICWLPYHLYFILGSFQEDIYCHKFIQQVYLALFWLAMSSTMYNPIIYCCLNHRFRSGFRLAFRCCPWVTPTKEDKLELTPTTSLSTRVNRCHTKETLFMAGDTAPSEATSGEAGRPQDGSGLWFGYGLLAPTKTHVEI
Procedure, shortened: as §1, with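 “NK2” for “NK1”, “125I-neurokinin A (1.4” for “3H-[Sar9,Met(O2)11]SP (0.5”, “NKA.” for “Sar9SP.”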

[3] = test system: Cavia porcellus; experiment: (§2) Plasma concentration in Blood of guinea pig when given at a dose of 10 mg/kg perorally; assay type: ADME, organism-based; set-up: dose 10 mg/kg, route oral; conditions: in vivo, po
Procedure, shortened: (§3)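 Guinea pigs given a single oral dose of 10 mg/kg (n = 7) as a microemulsion (2% DMSO/20% Sandimmon placebo/78% saline) or as a cremophor/2% DMSO formulation. Food was withdrawn up to 18 h predose, and animals carried heparin-flushed cannulas. Blood was sampled at 60, 120, 240, 360, 480, 720 and 1440 min. The read-outs were t1/2, Cmax, AUC0–24h and bioavailability.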

[4] = as §2; assay type: ADME, organism-based, Cavia porcellus; set-up: dose 10 mg/kg, route oral; conditions: plasma, po; procedure, shortened: as §3
[5] = Area Under the concentration-time curve from zero time to 24 hr in guinea pig when given at a dose of 3 mg/kg intravenously; assay type: ADME, organism-based, Cavia porcellus; set-up: time < 24 hr, dose 3 mg/kg, route intravenous; conditions: in vivo, iv
Procedure, shortened: (§4)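 Guinea pigs given 3 mg/kg iv via the jugular vein (n = 6) in a cremophor formulation, with cannulas flushed with heparinized saline. Blood was sampled at 5, 30, 60, 120, 240, 360, 720 and 1440 min. The read-outs were terminal elimination half-life and AUC0–24h.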

[6] = Area Under the concentration-time curve from zero time to 24 hr in guinea pig when given at a dose of 10 mg/kg perorally (Microemulsion); assay type: ADME, organism-based, Cavia porcellus; set-up: time < 24 hr, dose 10 mg/kg, route oral; conditions: in vivo, po; procedure, shortened: as §3
[7] = biological target: Substance-P receptor (Cavia porcellus, UniProt P30547); experiment: In vitro relative antagonist potency towards guinea pig Tachykinin receptor 1; assay type: functional; conditions: read-out: pA2 (converted)
[8] = test system: Saimiri sciureus; experiment: In vivo Effective peroral dose which inhibits Beta-ala8-Neurokinin A induced bronchoconstriction (dynamic compliance) in squirrel monkey; conditions: in Primates, po
[9] = Half life period in guinea pig when given at a dose of 3 mg/kg intravenously; assay type: ADME, organism-based, Cavia porcellus; set-up: dose 3 mg/kg, route intravenous; conditions: in vivo, iv; procedure, shortened: as §4
[10] = test system: Saimiri sciureus; experiment: In vivo Effective peroral dose which inhibits Beta-ala8-Neurokinin A induced bronchoconstriction (airways resistance) in squirrel monkey; conditions: in Primates, po
[11] = test system: Cavia porcellus; experiment: (§5) Half life period in guinea pig when given at a dose of 10 mg/kg perorally; assay type: ADME, organism-based; set-up: dose 10 mg/kg, route oral; conditions: in vivo, po; procedure, shortened: as §3
[12] = as §5; assay type: ADME, organism-based, Cavia porcellus; set-up: dose 10 mg/kg, route oral; conditions: in vivo, po; procedure, shortened: as §3
[13] = biological target: T2, Substance-K receptor (Cavia porcellus, UniProt Q64077); experiment: In vitro relative antagonist potency towards guinea pig Tachykinin receptor 2; assay type: functional; conditions: read-out: pA2 (converted)
T2 sequence (Q64077 whole entry): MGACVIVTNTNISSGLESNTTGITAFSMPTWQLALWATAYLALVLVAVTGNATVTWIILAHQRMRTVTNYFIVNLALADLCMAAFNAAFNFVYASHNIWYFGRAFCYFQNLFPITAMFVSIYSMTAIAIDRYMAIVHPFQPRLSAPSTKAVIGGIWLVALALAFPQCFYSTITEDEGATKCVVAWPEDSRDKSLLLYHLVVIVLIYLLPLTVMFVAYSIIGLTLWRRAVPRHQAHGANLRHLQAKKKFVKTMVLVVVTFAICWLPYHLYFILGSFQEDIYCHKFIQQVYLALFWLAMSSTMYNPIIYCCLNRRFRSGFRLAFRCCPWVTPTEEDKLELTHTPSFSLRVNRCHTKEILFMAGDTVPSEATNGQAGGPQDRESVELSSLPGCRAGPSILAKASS

[14] = Area Under the concentration-time curve from zero time to 24 hr in guinea pig when given at a dose of 10 mg/kg perorally (cremophor); assay type: ADME, organism-based, Cavia porcellus; set-up: time < 24 hr, dose 10 mg/kg, route oral; conditions: in vivo, po; procedure, shortened: as §3
[15] = Bioavailability in guinea pig (dose 10 mg/kg p.o.); assay type: ADME, organism-based, Cavia porcellus; conditions: in vivo, po; procedure, shortened: as §3

Sequence of Substance-P receptor (Homo sapiens, UniProt P25103) (P25103 whole entry): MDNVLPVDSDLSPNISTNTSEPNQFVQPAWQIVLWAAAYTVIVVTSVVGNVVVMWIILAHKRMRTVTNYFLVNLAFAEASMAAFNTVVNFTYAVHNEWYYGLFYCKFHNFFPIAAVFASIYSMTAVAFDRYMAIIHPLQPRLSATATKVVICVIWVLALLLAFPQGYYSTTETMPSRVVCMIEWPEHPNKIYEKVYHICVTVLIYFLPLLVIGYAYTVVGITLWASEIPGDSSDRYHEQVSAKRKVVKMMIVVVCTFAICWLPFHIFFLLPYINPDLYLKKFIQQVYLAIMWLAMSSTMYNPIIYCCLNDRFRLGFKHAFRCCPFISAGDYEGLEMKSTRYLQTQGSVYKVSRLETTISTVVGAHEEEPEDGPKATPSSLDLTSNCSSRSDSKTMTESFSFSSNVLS
Sequence of Substance-P receptor (Cavia porcellus, UniProt P30547) (P30547 whole entry): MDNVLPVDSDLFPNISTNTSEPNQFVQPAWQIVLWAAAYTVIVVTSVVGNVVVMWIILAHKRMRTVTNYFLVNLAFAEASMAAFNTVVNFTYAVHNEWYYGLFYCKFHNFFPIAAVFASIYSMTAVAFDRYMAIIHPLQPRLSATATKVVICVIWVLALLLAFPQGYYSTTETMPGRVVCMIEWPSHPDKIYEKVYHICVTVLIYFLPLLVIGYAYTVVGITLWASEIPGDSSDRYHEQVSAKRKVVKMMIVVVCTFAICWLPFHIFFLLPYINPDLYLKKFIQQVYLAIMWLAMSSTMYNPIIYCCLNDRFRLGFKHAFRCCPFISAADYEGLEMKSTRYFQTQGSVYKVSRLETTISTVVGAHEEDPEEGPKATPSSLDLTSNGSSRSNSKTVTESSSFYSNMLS

SMILES	Ki [1]	Ki [2]	Cmax [3]	Cmax [4]	AUC at 24 h [5]	AUC at 24 h [6]	Kb [7]	ED50 [8]	half-life [9]	ED50 [10]	T1/2 [11]	half-life [12]	Kb [13]	AUC at 24 h [14]	F [15]
CN(C(=O)c1cc(C(F)(F)F)cc(C(F)(F)F)c1)[C@@H](/C=C/C(=O)N[C@H]1CCCCNC1=O)Cc1ccc(Cl)c(Cl)c1	8.71 nM	102 nM	–	–	–	–	–	–	–	–	–	–	–	–	–
CN(C(=O)c1cc(C(F)(F)F)cc(C(F)(F)F)c1)[C@H](/C=C/C(=O)N[C@@H]1CCCCNC1=O)Cc1ccc(Cl)c(Cl)c1	0.832 nM	457 nM	–	–	–	–	–	–	–	–	–	–	–	–	–
CN(C(=O)c1cc(C(F)(F)F)cc(C(F)(F)F)c1)[C@@H](/C=C/C(=O)N[C@@H]1CCCCNC1=O)Cc1ccc(Cl)c(Cl)c1 [DNK333]	4.17 nM	9.55 nM	415 ng/mL	600 ng/mL	4690 ng·h/mL	6380 ng·h/mL	11.7 nM	2.8 mg/kg	4.2 h	1 mg/kg	5.4 h	3.8 h	53.7 nM	2710 ng·h/mL	41% and 17.4%
CN(C(=O)c1cc(C(F)(F)F)cc(C(F)(F)F)c1)[C@H](/C=C/C(=O)N[C@H]1CCCCNC1=O)Cc1ccc(Cl)c(Cl)c1	18.2 nM	182 nM	–	–	–	–	–	–	–	–	–	–	–	–	–
